# Columns and labels:
# Assay type in all cases: functional
# Streptococcus pneumoniae [1] = assay: Antimicrobial activity against mega::aad9-positive Streptococcus pneumoniae XZ8004 by microdilution method
# Outline: (§1)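 Broth microdilution adapted for cationic antimicrobial peptides. Cultures grown to OD600 0.4 without inducer. Bacteria at a final 2 × 10^5/ml in 5-fold-diluted TH medium with 0.5% yeast extract, added to serial dilutions of test agent. After 1 h at 37°C, samples plated on blood agar and incubated 16 h at 37°C with 5% CO2. MIC and MBC read. At least three independent experiments; one representative shown.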
# Streptococcus pneumoniae [2] = assay: Antimicrobial activity against mega::aad9-positive Streptococcus pneumoniae XZ8004 by Etest method
# Streptococcus pneumoniae [3] = assay: Antimicrobial activity against mega::aad9-positive Streptococcus pneumoniae XZ8006 by microdilution method; outline: as §1
# Streptococcus pneumoniae [4] = assay: Antimicrobial activity against mefE-mel::aph3-positive Streptococcus pneumoniae XZ8009 expressing PmefE-lacZ gene induced by pretreatment with 50 ug/ml of compound for 1 hr by microdilution method
# Outline: (§2)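 Cultures grown to OD600 0.4, then split and pre-exposed 1 h to subinhibitory LL-37: 200 μg/ml for GA17457 and XZ7042, 50 for XZ8006 and XZ8009, 100 for XZ8004. Cells then at a final 2 × 10^5/ml in 5-fold-diluted TH with 0.5% yeast extract, added to serial dilutions. […] At least three independent experiments.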
# Streptococcus pneumoniae [5] = assay: Antimicrobial activity against mega::aad9-positive Streptococcus pneumoniae XZ8004 expressing PmefE-lacZ gene induced by pretreatment with 100 ug/ml of compound for 1 hr by microdilution method; outline: as §2
# Streptococcus pneumoniae [6] = assay: Antimicrobial activity against wild-type Streptococcus pneumoniae GA17457 by Etest method
# Streptococcus pneumoniae [7] = assay: Antimicrobial activity against mega::aad9-positive Streptococcus pneumoniae XZ8006 by Etest method
# Streptococcus pneumoniae [8] = assay: Antimicrobial activity against wild-type Streptococcus pneumoniae GA17457 by microdilution method; outline: as §1
# Streptococcus pneumoniae [9] = assay: Antimicrobial activity against Streptococcus pneumoniae XZ7042 expressing PmefE-lacZ gene induced by pretreatment with 1 ug/ml of erythromycin for 1 hr by microdilution method
# Outline: (§3)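 Cultures grown to OD600 0.4, split and pre-exposed 1 h to 1 μg/ml erythromycin. Final 2 × 10^5 bacteria/ml in 5-fold-diluted TH with 0.5% yeast extract, added to serial dilutions. After 1 h at 37°C, plated on blood agar. […] At least three independent experiments; one representative shown.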
# Streptococcus pneumoniae [10] = assay: Antimicrobial activity against Streptococcus pneumoniae XZ7042 by microdilution method; outline: as §1
# Streptococcus pneumoniae [11] = assay: Antimicrobial activity against mefE-mel::aph3-positive Streptococcus pneumoniae XZ8009 by microdilution method; outline: as §1
# Streptococcus pneumoniae [12] = assay: Antimicrobial activity against wild-type Streptococcus pneumoniae GA17457 expressing PmefE-lacZ gene induced by pretreatment with 200 ug/ml of compound for 1 hr by microdilution method; outline: as §2
# Streptococcus pneumoniae [13] = assay: Antimicrobial activity against mega::aad9-positive Streptococcus pneumoniae XZ8006 expressing PmefE-lacZ gene induced by pretreatment with 50 ug/ml of compound for 1 hr by microdilution method; outline: as §2
# Streptococcus pneumoniae [14] = assay: Antimicrobial activity against Streptococcus pneumoniae XZ7042 by Etest method
# Streptococcus pneumoniae [15] = assay: Antimicrobial activity against Streptococcus pneumoniae XZ7042 expressing PmefE-lacZ gene induced by pretreatment with 200 ug/ml of compound for 1 hr by microdilution method; outline: as §2
# Streptococcus pneumoniae [16] = assay: Antimicrobial activity against mefE-mel::aph3-positive Streptococcus pneumoniae XZ8009 by Etest method
# Streptococcus pneumoniae [17] = assay: Antimicrobial activity against wild-type Streptococcus pneumoniae GA17457 expressing PmefE-lacZ gene induced by pretreatment with 1 ug/ml of erythromycin for 1 hr by microdilution method; outline: as §3
# Streptococcus pneumoniae [18] = assay: Antimicrobial activity against wild-type Streptococcus pneumoniae GA17457 expressing PmefE-lacZ gene induced by pretreatment with 200 ug/ml of LL-37 peptide for 1 hr by microdilution method; outline: as §2
# Streptococcus pneumoniae [19] = assay: Antimicrobial activity against Streptococcus pneumoniae XZ7042 expressing PmefE-lacZ gene induced by pretreatment with 1 ug/ml of compound for 1 hr by microdilution method
# Outline: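 Reporter: PmefE-lacZ integrated at bga in clinical isolate GA17457 (serotype 19A). Cultures grown to OD600 0.4, split, and grown 1 h with or without a subinhibitory 1 μg/ml inducer. […] Representative of ≥3 experiments.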
# Streptococcus pneumoniae [20] = assay: Antimicrobial activity against mefE-mel::aph3-positive Streptococcus pneumoniae XZ8009 expressing PmefE-lacZ gene induced by pretreatment with 50 ug/ml of LL-37 peptide for 1 hr by microdilution method; outline: as §2
# Streptococcus pneumoniae [21] = assay: Antimicrobial activity against wild-type Streptococcus pneumoniae GA17457 expressing PmefE-lacZ gene induced by pretreatment with 1 ug/ml of compound for 1 hr by microdilution method; outline: as §3
# Streptococcus pneumoniae [22] = assay: Antimicrobial activity against Streptococcus pneumoniae XZ7042 expressing PmefE-lacZ gene induced by pretreatment with 200 ug/ml of LL-37 peptide for 1 hr by microdilution method; outline: as §2
# Streptococcus pneumoniae [23] = assay: Antimicrobial activity against mega::aad9-positive Streptococcus pneumoniae XZ8006 expressing PmefE-lacZ gene induced by pretreatment with 50 ug/ml of LL-37 peptide for 1 hr by microdilution method; outline: as §2
# Streptococcus pneumoniae [24] = assay: Antimicrobial activity against mega::aad9-positive Streptococcus pneumoniae XZ8004 expressing PmefE-lacZ gene induced by pretreatment with 100 ug/ml of LL-37 peptide for 1 hr by microdilution method; outline: as §2
compound,measurement,setting,value
CC[C@H](C)[C@H](NC(=O)[C@H](CCCCN)NC(=O)[C@H](CCC(=O)O)NC(=O)[C@H](CCCCN)NC(=O)[C@H](CO)NC(=O)[C@H](CCCCN)NC(=O)[C@H](CCCNC(=N)N)NC(=O)[C@H](Cc1ccccc1)NC(=O)[C@H](Cc1ccccc1)NC(=O)[C@H](CC(=O)O)NC(=O)CNC(=O)[C@H](CC(C)C)NC(=O)[C@@H](N)CC(C)C)C(=O)NCC(=O)N[C@@H](CCCCN)C(=O)N[C@@H](CCC(=O)O)C(=O)N[C@@H](Cc1ccccc1)C(=O)N[C@@H](CCCCN)C(=O)N[C@@H](CCCNC(=N)N)C(=O)N[C@H](C(=O)N[C@H](C(=O)N[C@@H](CCC(N)=O)C(=O)N[C@@H](CCCNC(=N)N)C(=O)N[C@H](C(=O)N[C@@H](CCCCN)C(=O)N[C@@H](CC(=O)O)C(=O)N[C@@H](Cc1ccccc1)C(=O)N[C@@H](CC(C)C)C(=O)N[C@@H](CCCNC(=N)N)C(=O)N[C@@H](CC(N)=O)C(=O)N[C@@H](CC(C)C)C(=O)N[C@H](C(=O)N1CCC[C@H]1C(=O)N[C@@H](CCCNC(=N)N)C(=O)N[C@H](C(=O)N[C@@H](CCC(=O)O)C(=O)N[C@@H](CO)C(=O)O)[C@@H](C)O)C(C)C)[C@@H](C)CC)C(C)C)[C@@H](C)CC [CATHELICIDIN],MBC,Streptococcus pneumoniae [1],500 µg/mL
same,MIC,Streptococcus pneumoniae [1],250 µg/mL
same,MIC,Streptococcus pneumoniae [2],0.125 µg/mL
same,MBC,Streptococcus pneumoniae [3],250 µg/mL
same,MIC,Streptococcus pneumoniae [3],125 µg/mL
same,MBC,Streptococcus pneumoniae [4],250 µg/mL
same,MIC,Streptococcus pneumoniae [4],64 µg/mL
same,MBC,Streptococcus pneumoniae [5],250 µg/mL
same,MIC,Streptococcus pneumoniae [5],125 µg/mL
same,MIC,Streptococcus pneumoniae [6],12 µg/mL
same,MIC,Streptococcus pneumoniae [7],0.125 µg/mL
same,MBC,Streptococcus pneumoniae [8],1000 µg/mL
same,MIC,Streptococcus pneumoniae [8],500 µg/mL
same,MBC,Streptococcus pneumoniae [9],> 2000 µg/mL
same,MIC,Streptococcus pneumoniae [9],2000 µg/mL
same,MBC,Streptococcus pneumoniae [10],1000 µg/mL
same,MIC,Streptococcus pneumoniae [10],500 µg/mL
same,MBC,Streptococcus pneumoniae [11],250 µg/mL
same,MIC,Streptococcus pneumoniae [11],125 µg/mL
same,MBC,Streptococcus pneumoniae [12],> 2000 µg/mL
same,MIC,Streptococcus pneumoniae [12],2000 µg/mL
same,MBC,Streptococcus pneumoniae [13],250 µg/mL
same,MIC,Streptococcus pneumoniae [13],125 µg/mL
same,MIC,Streptococcus pneumoniae [14],12 µg/mL
same,MBC,Streptococcus pneumoniae [15],> 2000 µg/mL
same,MIC,Streptococcus pneumoniae [15],2000 µg/mL
same,MIC,Streptococcus pneumoniae [16],0.125 µg/mL
same,MBC,Streptococcus pneumoniae [17],> 2000 µg/mL
same,MIC,Streptococcus pneumoniae [17],2000 µg/mL
CC[C@H]1OC(=O)[C@H](C)[C@@H](O[C@H]2C[C@@](C)(OC)[C@@H](O)[C@H](C)O2)[C@H](C)[C@@H](O[C@@H]2O[C@H](C)C[C@H](N(C)C)[C@H]2O)[C@](C)(O)C[C@@H](C)C(=O)[C@H](C)[C@@H](O)[C@]1(C)O [ERYTHROMYCIN],MBC,Streptococcus pneumoniae [1],4 µg/mL
same,MIC,Streptococcus pneumoniae [1],0.25 µg/mL
same,MBC,Streptococcus pneumoniae [18],32 µg/mL
same,MIC,Streptococcus pneumoniae [18],8 µg/mL
same,MBC,Streptococcus pneumoniae [19],> 64 µg/mL
same,MIC,Streptococcus pneumoniae [19],4 µg/mL
same,MBC,Streptococcus pneumoniae [3],4 µg/mL
same,MIC,Streptococcus pneumoniae [3],0.5 µg/mL
same,MBC,Streptococcus pneumoniae [8],16 µg/mL
same,MIC,Streptococcus pneumoniae [8],2 µg/mL
same,MBC,Streptococcus pneumoniae [20],2 µg/mL
same,MIC,Streptococcus pneumoniae [20],0.125 µg/mL
same,MBC,Streptococcus pneumoniae [21],> 64 µg/mL
same,MIC,Streptococcus pneumoniae [21],8 µg/mL
same,MBC,Streptococcus pneumoniae [22],32 µg/mL
same,MIC,Streptococcus pneumoniae [22],16 µg/mL
same,MBC,Streptococcus pneumoniae [10],8 µg/mL
same,MIC,Streptococcus pneumoniae [10],1 µg/mL
same,MBC,Streptococcus pneumoniae [11],4 µg/mL
same,MIC,Streptococcus pneumoniae [11],0.5 µg/mL
same,MBC,Streptococcus pneumoniae [23],4 µg/mL
same,MIC,Streptococcus pneumoniae [23],0.5 µg/mL
same,MBC,Streptococcus pneumoniae [24],4 µg/mL
same,MIC,Streptococcus pneumoniae [24],0.5 µg/mL
